# Measured values of several laboratories.
# Lines come from different studies, so protocols differ.
# Target: Serine/threonine-protein kinase pim-3 (PIM3, Homo sapiens, UniProt Q86V86)
Structure (SMILES),read-out,action,method,concentration,measurement,result
O=C(N1CCS(=O)(=O)CC1)N1C[C@H](c2ccc(OC(F)(F)F)cc2)C[C@H](c2nc(C3CC3)no2)C1,cell-free assay,,competition with immobilised ligand,1 µM,remaining binding,100%
COc1cc(Nc2cnc(C#N)c(O[C@H](C)CN(C)C)n2)ncc1-c1cnn(C)c1,enzyme activity,inhibitor,radiometric,10 µM,remaining activity,17%
Cc1sc(C(=O)NC2COC2)cc1-n1cc(NC(=O)Nc2c(F)cccc2Cl)cn1,enzyme activity,inhibitor,,10 µM,remaining activity,129%
O=C1Nc2ccc(Cl)cc2C1=Cc1cc(Cl)c(O)c(Cl)c1,cell-free assay,,,0.5 µM,remaining signal,14.5%
COc1cc(/C=C/C(=O)CC(=O)/C=C/c2ccc(O)c(OC)c2)ccc1O,enzyme activity,inhibitor,,1 µM,activity vs control,12%
Cc1cc(-n2nc(Cc3cc(F)cc(C(F)(F)F)c3)nc2C)ccc1C(N)=O,cell-free assay,,competition with immobilised ligand,1 µM,remaining binding,100%
Cc1cnc(NC2CCOCC2)nc1-n1cnc(C(=O)NC(CN)c2cc(F)cc(Cl)c2)c1 (stereo not shown),enzyme activity,inhibitor,radiometric,1 µM,remaining activity,95%
O=C(Nc1cnn(-c2csc(C(=O)NC3COC3)c2)c1)Nc1c(F)cccc1Cl,enzyme activity,inhibitor,,5 µM,remaining activity,73.9%
CC(C)(C)c1nc2c(s1)c1nc(N)ncc1c1ccc(NS(=O)(=O)c3c(F)cccc3F)c(F)c12,enzyme activity,inhibitor,radiometric,1 µM,remaining activity,105%
FC(F)c1nc2ccccc2n1-c1nc(N2CCOCC2)nc(N2CCOCC2)n1,enzyme activity,inhibitor,,10 µM,remaining activity,76%
O=C(O)[C@H]1[C@H](Cn2nnc3ccccc3c2=O)CC[C@@H]1C(=O)c1ccc(OCCC2CCOCC2)cc1,cell-free assay,,competition with immobilised ligand,1 µM,remaining binding,86%
CCCOc1ccc(OC)c(F)c1C(=O)c1ccc(C(=O)N[C@@H]2CNC[C@H]2NC(=O)c2ccc3[nH]ncc3c2)cc1,enzyme activity,inhibitor,,10 µM,remaining activity,97%
CC(=O)C1=C(C)N(c2cccc(C(F)(F)F)c2)C(=O)N[C@@H]1c1ccc(C#N)nc1,cell-free assay,,competition with immobilised ligand,1 µM,remaining binding,100%
Cn1c(=O)n(-c2ccc(C(C)(C)C#N)cc2)c2c3cc(-c4cnc5ccccc5c4)ccc3ncc21,enzyme activity,inhibitor,,10 µM,remaining activity,87%
O=C(CSc1nc2nccnc2c(=O)n1CCc1ccccc1)Nc1nccs1,enzyme activity,inhibitor,,10 µM,inhibition,-7%
CS(=O)(=O)NCC[C@H](NC(=O)c1cncc2c1cnn2-c1ccc(F)cc1)c1ccnc(S(C)(=O)=O)c1,cell-free assay,,competition with immobilised ligand,1 µM,remaining binding,100%
Nc1nc(NC2CCCCC2)sc1C(=O)c1ccccc1,enzyme activity,inhibitor,,10 µM,remaining activity,69%
Cc1ccc(Nc2nccc(N(C)c3ccc4c(C)n(C)nc4c3)n2)cc1S(N)(=O)=O,enzyme activity,inhibitor,,0.5 µM,remaining activity,81.6%
COc1cc(Cl)c(C(=O)N[C@@H](CN[C@H]2CC[C@@H](N)CC2)Cc2ccc(C#N)cc2)cc1-c1ccc(CN[C@H](C)c2ccc(C)cc2)o1,enzyme activity,inhibitor,,1 µM,remaining activity,84%
CCC(=O)N[C@H]1CC[C@@H](C(=O)N(C)c2ccc(-c3nc4ccccc4o3)cc2)C1,cell-free assay,,competition with immobilised ligand,1 µM,remaining binding,100%
N#CCCc1ccc2c(c1)-c1[nH]c3ccc([N+](=O)[O-])cc3c1CC(=O)N2,cell-free assay,,,0.5 µM,remaining signal,70.9%
Cc1ccc(C(=O)NCc2ccsc2)cc1C#Cc1cn(C(C)C)c2ncnc(N)c12,enzyme activity,inhibitor,,1 µM,activity vs control,85%
CN(c1ncccc1CNc1nc(Nc2ccc3c(c2)CC(=O)N3)ncc1C(F)(F)F)S(C)(=O)=O,enzyme activity,inhibitor,,1 µM,inhibition,21.2%
CS(=O)(=O)N1CCCC(NC(=O)[C@H](CCC2CCCCC2)NC(=O)c2ccc(CNC(=O)c3cnc4ccccn34)cc2)C1 (stereo partly shown),cell-free assay,,competition with immobilised ligand,0.1 µM,remaining binding,99%
Cc1ccc(NC(=O)c2ccc(C)c(C(F)(F)F)c2)cc1C#Cc1nn(C2CCC(O)CC2)c2ncnc(N)c12 (stereo not shown),cell-free assay,,,10 µM,remaining signal,99%
CCN(CC)c1ccc(C2=NNC(=O)CC2C)cc1[N+](=O)[O-] (stereo not shown),enzyme activity,inhibitor,,10 µM,remaining activity,96%
O=c1nc(-c2ccccn2)sc2ccccc12,binding,,competition with immobilised ligand,1 µM,remaining binding,100%
CNC(=O)c1cc(Oc2ccc(NC(=O)Nc3ccc(Cl)c(C(F)(F)F)c3)cc2)ccn1,enzyme activity,inhibitor,,0.3 µM,inhibition,-12%
